{"data": "Experimental data gathered from unrelated publications", "target": "Aurora kinase A (AURKA, Homo sapiens, UniProt O14965)", "One construct used (O14965 1-403)": "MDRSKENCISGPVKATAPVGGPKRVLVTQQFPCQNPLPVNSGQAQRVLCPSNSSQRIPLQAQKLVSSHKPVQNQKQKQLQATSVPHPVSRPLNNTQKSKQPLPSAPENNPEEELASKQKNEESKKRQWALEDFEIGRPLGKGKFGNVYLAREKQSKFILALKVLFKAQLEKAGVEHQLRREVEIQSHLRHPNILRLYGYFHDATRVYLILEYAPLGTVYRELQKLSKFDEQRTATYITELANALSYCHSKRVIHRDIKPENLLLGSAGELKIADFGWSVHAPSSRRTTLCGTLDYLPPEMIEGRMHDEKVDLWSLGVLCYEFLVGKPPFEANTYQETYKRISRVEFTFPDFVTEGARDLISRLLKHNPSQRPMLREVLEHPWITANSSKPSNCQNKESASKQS", "note": "Each line is one published result; the experiments were not run side by side."}
{"Compound": "CNc1cccc2cc(C(=O)Nc3ccc(C(=O)O)cc3)c(=O)[nH]c12", "read-out": "enzyme activity", "action": "inhibitor", "tested at": "10 µM", "measurement": "inhibition", "result": "16%"}
{"Compound": "CC(C)(O)[C@H]1CC[C@H](Nc2ccc3ncc(-c4cccc(C(F)(F)F)c4)n3n2)CC1", "read-out": "enzyme activity", "action": "inhibitor", "tested at": "1 µM", "measurement": "remaining activity", "result": "96.1%"}
{"Compound": "Oc1cccc(-c2nc(N3CCOCC3)c3oc4ncccc4c3n2)c1", "read-out": "enzyme activity", "action": "inhibitor", "tested at": "10 µM", "measurement": "remaining activity", "result": "92%"}
{"Compound": "O=C(Nc1cnn(-c2csc(C(=O)NC3COC3)c2)c1)Nc1ccccc1Cl", "read-out": "enzyme activity", "action": "inhibitor", "tested at": "5 µM", "measurement": "remaining activity", "result": "105%"}
{"Compound": "Cc1c[nH]c2nccc(Oc3c(F)cc(Nc4cc(Cl)nc(N)n4)cc3F)c12", "read-out": "cell-free assay", "method": "competition with immobilised ligand", "tested at": "0.1 µM", "measurement": "remaining binding", "result": "94%"}
{"Compound": "CC(C)c1ccc(NC(=O)c2cccs2)c(-c2nc3ccccc3[nH]c2=O)c1", "read-out": "enzyme activity", "action": "inhibitor", "tested at": "1 µM", "measurement": "activity vs control", "result": "83%"}
{"Compound": "Cc1cnc(NC2CCOCC2)nc1-n1cnc(C(=O)NC(CN)c2cc(F)cc(Cl)c2)c1 (centres unmarked)", "read-out": "enzyme activity", "action": "inhibitor", "method": "radiometric", "tested at": "1 µM", "measurement": "remaining activity", "result": "48%"}
{"Compound": "O=C(Nc1cnc(Oc2ccc(F)cc2)nc1)N1CCc2ncccc2[C@@H]1c1ccc(F)cc1", "read-out": "cell-free assay", "method": "competition with immobilised ligand", "tested at": "1 µM", "measurement": "remaining binding", "result": "100%"}
{"Compound": "Nc1ncnc2occ(-c3ccc(NC(=O)Nc4cc(C(F)(F)F)ccc4F)cc3)c12", "read-out": "enzyme activity", "action": "inhibitor", "tested at": "20 µM", "measurement": "remaining activity", "result": "0.1%"}
{"Compound": "COc1cc(Nc2cnc(C#N)c(O[C@H](C)CN(C)C)n2)ncc1-c1cnn(C)c1", "read-out": "enzyme activity", "action": "inhibitor", "method": "radiometric", "tested at": "10 µM", "measurement": "remaining activity", "result": "48%"}
{"Compound": "COc1cc(-c2cn(C3CCc4c(F)cccc4N(CC(F)(F)F)C3=O)nn2)ccc1-n1cnc(C)c1 (centres unmarked)", "read-out": "cell-free assay", "method": "competition with immobilised ligand", "tested at": "1 µM", "measurement": "remaining binding", "result": "100%"}
{"Compound": "CNC(=O)c1cc(Oc2ccc(NC(=O)Nc3ccc(Cl)c(C(F)(F)F)c3)cc2)ccn1", "read-out": "enzyme activity", "action": "inhibitor", "tested at": "0.3 µM", "measurement": "inhibition", "result": "16%"}
{"Compound": "CS(=O)(=O)Nc1cccc(-c2csc(NC(=O)CSc3nc4nccnc4c(=O)n3CCc3ccccc3)n2)c1", "read-out": "enzyme activity", "action": "inhibitor", "tested at": "10 µM", "measurement": "inhibition", "result": "0%"}
{"Compound": "Cc1ccc(Nc2nccc(N(C)c3ccc4c(C)n(C)nc4c3)n2)cc1S(N)(=O)=O", "read-out": "enzyme activity", "action": "inhibitor", "tested at": "0.3 µM", "measurement": "inhibition", "result": "73%"}
{"Compound": "Cc1ccc(C(=O)NCc2ccsc2)cc1C#Cc1cn(C(C)C)c2ncnc(N)c12", "read-out": "enzyme activity", "action": "inhibitor", "tested at": "1 µM", "measurement": "activity vs control", "result": "50%"}
{"Compound": "O=Nc1c(-c2c(O)[nH]c3ccccc23)[nH]c2ccccc12", "read-out": "cell-free assay", "tested at": "0.5 µM", "measurement": "remaining signal", "result": "21.3%"}
{"Compound": "Cn1c(=O)n(-c2ccc(C(C)(C)C#N)cc2)c2c3cc(-c4cnc5ccccc5c4)ccc3ncc21", "read-out": "enzyme activity", "action": "inhibitor", "tested at": "10 µM", "measurement": "remaining activity", "result": "104%"}
{"Compound": "Cc1cc(NC(=O)c2cccc(S(F)(F)(F)(F)F)c2)cc(-n2ccn3nc(-c4cccnc4)cc23)c1", "read-out": "cell-free assay", "method": "competition with immobilised ligand", "tested at": "1 µM", "measurement": "remaining binding", "result": "84.9%"}
{"Compound": "CC(C)(C)c1nc2c(s1)c1nc(N)ncc1c1ccc(NS(=O)(=O)c3c(F)cccc3F)c(F)c12", "read-out": "enzyme activity", "action": "inhibitor", "method": "radiometric", "tested at": "1 µM", "measurement": "remaining activity", "result": "103%"}
{"Compound": "CS(=O)(=O)c1cc(C2(NC(=O)c3cncc4c3cnn4-c3ccc(F)cc3)CC2)ccn1", "read-out": "cell-free assay", "method": "competition with immobilised ligand", "tested at": "1 µM", "measurement": "remaining binding", "result": "89%"}
{"Compound": "CNC(=O)c1ccccc1Nc1cc(Nc2ccc(N3CCOCC3)cc2OC)ncc1C(F)(F)F", "read-out": "enzyme activity", "action": "inhibitor", "tested at": "1 µM", "measurement": "inhibition", "result": "> 50%"}
{"Compound": "CCN(CC)CCNC(=O)c1c(C)[nH]c(/C=C2\\C(=O)Nc3ccc(F)cc32)c1C", "read-out": "enzyme activity", "action": "inhibitor", "tested at": "0.3 µM", "measurement": "inhibition", "result": "28%"}
{"Compound": "O=C1Nc2ccc(Cl)cc2C1=Cc1cc(Cl)c(O)c(Cl)c1", "read-out": "cell-free assay", "tested at": "0.5 µM", "measurement": "remaining signal", "result": "64.2%"}
{"Compound": "Cc1cc(NC(=O)c2cccc3cc(-c4cccc5[nH]nc(N)c45)ccc23)ccc1F", "read-out": "enzyme activity", "action": "inhibitor", "tested at": "0.1 µM", "measurement": "activity vs control", "result": "95%"}
{"Compound": "O=C(N1CCS(=O)(=O)CC1)N1C[C@H](c2ccc(OC(F)(F)F)cc2)C[C@H](c2nc(C3CC3)no2)C1", "read-out": "cell-free assay", "method": "competition with immobilised ligand", "tested at": "1 µM", "measurement": "remaining binding", "result": "100%"}
{"Compound": "COc1cc2ncnc(Nc3ccc(Oc4ccccc4)cc3C)c2cc1OC", "read-out": "enzyme activity", "action": "inhibitor", "tested at": "1 µM", "measurement": "inhibition", "result": "8%"}
{"Compound": "CCN(CC)CCNC(=O)c1c(C)[nH]c(/C=C2\\C(=O)Nc3ccc(F)cc32)c1C", "read-out": "enzyme activity", "action": "inhibitor", "tested at": "0.1 µM", "measurement": "remaining activity", "result": "83%"}
{"Compound": "CNC(=O)Nc1ccc2c(c1)CC[C@@]21OC(=O)N(CC(=O)N(Cc2ccc(F)cc2)[C@@H](C)C(F)(F)F)C1=O", "read-out": "cell-free assay", "method": "competition with immobilised ligand", "tested at": "1 µM", "measurement": "remaining binding", "result": "80%"}
{"Compound": "CCN(CC)c1ccc(C2=NNC(=O)CC2C)cc1[N+](=O)[O-] (centres unmarked)", "read-out": "enzyme activity", "action": "inhibitor", "tested at": "10 µM", "measurement": "remaining activity", "result": "93%"}
{"Compound": "CSc1nc(C)c(-c2ccnc(Nc3ccc(N4CCOCC4)cc3)c2)[nH]1", "read-out": "enzyme activity", "action": "inhibitor", "tested at": "10 µM", "measurement": "inhibition", "result": "40.6%"}
{"Compound": "C[C@@H]1CN(c2cc(-c3n[nH]c4ccc(OC5(C)CC5)cc34)ncn2)C[C@H](C)O1", "read-out": "cell-free assay", "method": "competition with immobilised ligand", "tested at": "0.1 µM", "measurement": "remaining binding", "result": "94%"}
{"Compound": "Cc1[nH]c(/C=C2\\C(=O)Nc3ccc(F)cc32)c(C)c1C(=O)N[C@H]1CCN(C(=O)N(C)C)C1", "read-out": "enzyme activity", "action": "inhibitor", "tested at": "1 µM", "measurement": "remaining activity", "result": "35%"}
